# Legend:
# Mus musculus [1] = experiment: Percent median survival time of mice injected with P388 leukemia, at a intravenous compound dose of 320 mg/kg
# L1210 = experiment: Inhibition of murine L1210 leukemia cell proliferation measured by the MTT assay; assay type: functional, cell-based; conditions: Mus musculus
# Method in brief: (§1)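 Murine L1210 leukemia and B16 melanoma cells were grown in RPMI 1640 with 10% fetal calf serum, 2 mM L-glutamine, penicillin/streptomycin and 10 mM HEPES (pH 7.4). Cells were exposed to nine serial drug dilutions in triplicate for about four doubling times (L1210 48 h, B16 96 h), then read by microculture tetrazolium (MTT) assay. IC50 is the concentration halving optical density versus untreated controls, averaged over ≥2 independent experiments.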
# B16 = experiment: Inhibition of murine B16 melanoma cell proliferation measured by the MTT assay; assay type: functional, cell-based; conditions: Mus musculus
# Method in brief: as §1
# Mus musculus [2] = experiment: Long-term survivors among 7 mice infected with B16 melanoma, scored on day 90 at 320 mg/kg dose on day 1; assay type: functional
# Mus musculus [3] = experiment: Percent median survival time of mice injected with P388 leukemia, at a intravenous compound dose of 80 mg/kg
# Mus musculus [4] = experiment: Long-term survivors among 7 mice infected with P388 leukemia, scored on day 60 at 320 mg/kg dose on day 1; assay type: functional
# Method in brief: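 B6D2F1 mice in groups of 6–7 received 10^6 P388 cells ip on day 0. Dihydrochloride salts dissolved in water were injected iv on day 1 or on days 1, 5 and 9, at three doses and then five. Read-outs were % T/C (median survival treated/control × 100) and long-term survivors on day 60, both at the optimal dose (no toxic death, weight loss <20%).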
# Mus musculus [5] = experiment: Percent median survival time of mice injected with B16 melanoma, at a intraperitoneal compound dose of 20 mg/kg
# Mus musculus [6] = experiment: Percent median survival time of mice intraperitoneally injected with P388 leukemia was determined from tested at 40 mg/kg at day1,5,9 dose to that of control; assay type: functional; conditions: route intraperitoneal
# Method in brief: (§2)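 P388 leukemia in B6D2F1 mice (groups of 6–7), 10^6 cells inoculated ip on day 0. Dihydrochloride salts were dissolved in water and given iv on day 1 or on days 1, 5, 9. Three doses were tested, then five if active. %T/C = median survival treated/control × 100, reported at the optimal dose (no toxic death, weight loss <20%), from one or two representative experiments.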
# Mus musculus [7] = experiment: Long-term survivors among 6 mice infected with P388 leukemia, scored on day 60 at 80 mg/kg dose; assay type: functional
# Method in brief: (§3)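 B6D2F1 mice in groups of 6–7 were inoculated ip on day 0 with 10^6 P388 cells. Dihydrochloride salts were dissolved in water and given iv on day 1 or on days 1, 5 and 9. Doses ranged from a low nontoxic dose to a toxic one. Long-term survivors were counted at day 60.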
# Mus musculus [8] = experiment: Long-term survivors among 6 mice infected with P388 leukemia, scored on day 60 at 40 mg/kg dose; assay type: functional
# Method in brief: as §3
# Mus musculus [9] = experiment: Percent median survival time of mice intraperitoneally injected with P388 leukemia was determined from tested at 80 mg/kg at day1 dose to that of control; assay type: functional; conditions: route intraperitoneal
# Method in brief: as §2
# Mus musculus [10] = experiment: Percent median survival time of mice injected with P388 leukemia, at a subcutaneous compound dose of 10 mg/kg; assay type: functional
# Mus musculus [11] = experiment: Long-term survivors among 6 mice infected with P388 leukemia, scored on day 60 at 10 mg/kg dose on day 1; assay type: functional
# Method in brief: as §3
# Mus musculus [12] = experiment: Percent median survival time of mice injected with P388 leukemia, at a intravenous compound dose of 5 mg/kg
# Mus musculus [13] = experiment: Long-term survivors among 6 mice infected with B16 melanoma, scored on day 90 at 10 mg/kg dose on day 1; assay type: functional
# Mus musculus [14] = experiment: Percent median survival time of mice injected with B16 melanoma, at a intraperitoneal compound dose of 10 mg/kg
# Mus musculus [15] = experiment: Long-term survivors among 7 mice infected with P388 leukemia, scored on day 90 at 20 mg/kg dose on day 1; assay type: functional
# Mus musculus [16] = experiment: Long-term survivors among 7 mice infected with B16 melanoma, scored on day 90 at 20 mg/kg dose on day 1; assay type: functional
# Mus musculus [17] = experiment: Percent median survival time of mice injected with P388 leukemia, at a subcutaneous compound dose of 20 mg/kg on day 1, 5, 9; assay type: functional
# Mus musculus [18] = experiment: Percent median survival time of mice intraperitoneally injected with P388 leukemia was determined from tested at 10 mg/kg at day1,5,9 dose to that of control; assay type: functional
# Method in brief: as §2
# Mus musculus [19] = experiment: Long-term survivors among 12 mice infected with P388 leukemia, scored on day 60 at 10 mg/kg dose; assay type: functional
# Method in brief: as §3
# Mus musculus [20] = experiment: Long-term survivors among 12 mice infected with P388 leukemia, scored on day 60 at 20 mg/kg dose; assay type: functional
# Method in brief: as §3
# Mus musculus [21] = experiment: Percent median survival time of mice intraperitoneally injected with P388 leukemia was determined from tested at 20 mg/kg at day1 dose to that of control; assay type: functional; conditions: route intraperitoneal
# Method in brief: as §2
# Mus musculus [22] = experiment: Long-term survivors among 13 mice infected with B16 melanoma, scored on day 90 at 0.3-0.6 mg/kg dose
# Mus musculus [23] = experiment: Percent median survival time of mice injected with B16 melanoma, at a intraperitoneal compound dose of 0.3-0.6 mg/kg
# Mus musculus [24] = experiment: Percent median survival time of mice intraperitoneally injected with P388 leukemia was determined from tested at 80 mg/kg at day1,5,9 dose to that of control; assay type: functional; conditions: route intraperitoneal
# Method in brief: as §2
# Mus musculus [25] = experiment: Long-term survivors among 12 mice infected with P388 leukemia, scored on day 60 at 320 mg/kg dose; assay type: functional
# Method in brief: as §3
# Mus musculus [26] = experiment: Long-term survivors among 12 mice infected with P388 leukemia, scored on day 60 at 80 mg/kg dose; assay type: functional
# Method in brief: as §3
structure (smiles),measurement,setting,value
Cc1c2ccnc(C(=O)NCCN(C)C)c2cc2c3cc(OC(=O)CCC(NC(=O)OC(C)(C)C)C(=O)O)ccc3n(C)c12 (stereo not given),T/C,Mus musculus [1],>614%
same,IC50,L1210,89.3 nM
same,IC50,B16,4 nM
same,LTS,Mus musculus [2],0
same,T/C,Mus musculus [3],>614%
same,LTS,Mus musculus [4],0
Cc1c2ccnc(C(=O)NCCN(C)C)c2cc2c3cc(OC(=O)N(C)C)ccc3n(C)c12,T/C,Mus musculus [5],161%
same,IC50,L1210,1850 nM
same,T/C,Mus musculus [6],119%
same,IC50,B16,2670 nM
same,LTS,Mus musculus [7],0
same,LTS,Mus musculus [8],0
same,T/C,Mus musculus [9],124%
Cc1c2ccnc(C(=O)NCCN(C)C)c2cc2c3cc(OC(=O)CCC(=O)OCc4ccccc4)ccc3n(C)c12,T/C,Mus musculus [10],111%
same,LTS,Mus musculus [11],0
same,IC50,L1210,47.4 nM
same,IC50,B16,9.9 nM
same,T/C,Mus musculus [12],96%
same,LTS,Mus musculus [13],1
same,T/C,Mus musculus [14],169%
CCOCCC(=O)Oc1ccc2c(c1)c1cc3c(C(=O)NCCN(C)C)nccc3c(C)c1n2C,LTS,Mus musculus [15],0
same,IC50,L1210,5.7 nM
same,IC50,B16,3 nM
same,LTS,Mus musculus [16],0
same,T/C,Mus musculus [14],157%
same,T/C,Mus musculus [17],222%
Cc1c(O)ccc2c1c1cc3c(C(=O)NCCN(C)C)nccc3c(C)c1n2C,T/C,Mus musculus [18],223%
same,IC50,L1210,3.5 nM
same,IC50,B16,0.2 nM
same,LTS,Mus musculus [19],0
same,LTS,Mus musculus [20],0
same,T/C,Mus musculus [21],211%
same,LTS,Mus musculus [22],0
same,T/C,Mus musculus [23],144%
Cc1c2ccnc(C(=O)NCCN(C)C)c2cc2c3cc(OC(=O)OCCCC(=O)O)ccc3n(C)c12,T/C,Mus musculus [5],167%
same,T/C,Mus musculus [24],>600%
same,IC50,L1210,64 nM
same,IC50,B16,4.8 nM
same,LTS,Mus musculus [25],8
same,LTS,Mus musculus [26],7

# Reference: ChEMBL document CHEMBL1132144, “Synthesis of 9-O-substituted derivatives of 9-hydroxy-5, 6-dimethyl-6H-pyrido[4,3-b]carbazole-1-carboxylic acid (2-(dimethylamino)ethyl)amide and their 10- and 11-methyl analogues with improved antitumor activity” (J Med Chem, 1999)
